Source: PMC7746607 (Nature, 2020)

Key:
[1] = target: KSR1-luc (KSR-bound MEK) (UniProt Q02750+Q61097); assay: NanoBRET washout, intracellular residence time on KSR1-luc; assay type: binding, mouse; details: 175-minute time course, range of inhibitor concentrations, tram-bo 1 μM
[2] = target: mouse KSR1-Nanoluc (KSR-bound MEK) (UniProt Q02750+Q61097); assay: NanoBRET in-cell steady-state competition with tram-bo tracer on KSR1-luc; assay type: binding; details: MEK1-luc vs KSR1-luc
[3] = target: MEK1-luc (Homo sapiens, UniProt Q02750); assay: NanoBRET washout, intracellular residence time on MEK1-luc; assay type: binding; details: 175-minute time course, tram-bo 1 μM
MEK1-luc, sequence (Q02750 whole entry): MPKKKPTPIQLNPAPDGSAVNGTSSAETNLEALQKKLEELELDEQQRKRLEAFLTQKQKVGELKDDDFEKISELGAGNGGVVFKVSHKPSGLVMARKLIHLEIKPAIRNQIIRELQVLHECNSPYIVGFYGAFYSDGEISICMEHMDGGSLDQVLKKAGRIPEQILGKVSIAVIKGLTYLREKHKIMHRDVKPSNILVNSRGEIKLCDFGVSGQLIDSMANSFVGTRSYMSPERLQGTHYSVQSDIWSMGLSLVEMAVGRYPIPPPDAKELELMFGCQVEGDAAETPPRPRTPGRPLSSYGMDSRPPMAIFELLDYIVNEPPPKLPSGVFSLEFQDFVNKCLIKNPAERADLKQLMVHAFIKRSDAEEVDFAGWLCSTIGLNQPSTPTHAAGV

[4] = target: KSR1 and MEK1 interaction (UniProt Q02750+Q61097); assay type: cell-based, mouse KSR1, human HCT116 cells; details: HCT116, wild-type KSR1, 200 nM, 1 hour
KSR1 and MEK1 interaction, sequence (Q02750 whole entry): as above
KSR1 and MEK1 interaction, sequence (Q61097 whole entry): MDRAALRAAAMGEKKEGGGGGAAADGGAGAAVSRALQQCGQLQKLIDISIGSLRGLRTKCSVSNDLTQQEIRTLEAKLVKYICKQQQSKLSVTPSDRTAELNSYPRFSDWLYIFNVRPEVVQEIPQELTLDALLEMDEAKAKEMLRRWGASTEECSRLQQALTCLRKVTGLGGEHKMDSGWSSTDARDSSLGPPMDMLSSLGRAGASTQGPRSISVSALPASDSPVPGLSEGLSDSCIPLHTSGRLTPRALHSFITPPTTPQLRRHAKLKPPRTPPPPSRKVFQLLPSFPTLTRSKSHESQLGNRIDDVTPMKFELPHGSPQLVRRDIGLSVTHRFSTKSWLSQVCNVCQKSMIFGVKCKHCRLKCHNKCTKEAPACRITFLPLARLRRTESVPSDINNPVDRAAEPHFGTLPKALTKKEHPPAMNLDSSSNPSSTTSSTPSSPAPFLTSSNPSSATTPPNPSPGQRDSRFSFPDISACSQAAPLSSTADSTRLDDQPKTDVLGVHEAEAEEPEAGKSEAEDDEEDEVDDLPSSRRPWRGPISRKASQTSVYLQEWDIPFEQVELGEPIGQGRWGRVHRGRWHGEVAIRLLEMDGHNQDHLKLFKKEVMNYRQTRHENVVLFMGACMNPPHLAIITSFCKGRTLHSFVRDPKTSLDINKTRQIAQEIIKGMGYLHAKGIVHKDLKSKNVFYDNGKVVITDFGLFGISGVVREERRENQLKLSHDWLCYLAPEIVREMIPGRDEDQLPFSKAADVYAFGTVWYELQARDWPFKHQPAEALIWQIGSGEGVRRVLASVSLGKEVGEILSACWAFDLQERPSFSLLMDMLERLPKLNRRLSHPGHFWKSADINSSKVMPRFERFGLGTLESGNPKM
Procedure, shortened: (§1)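 HCT116 cells were plated 48 h to ~70% confluency, then transfected (Lipofectamine 3000) with FLAG-KSR1 (2.3 μg, WT) or FLAG-BRAF (10 μg, WT). At 24 h cells got 0.1% DMSO or 200 nM test compound for 1 h, then were lysed in NP-40 buffer on ice for 30 min. 250 μg lysate was rotated 4 h at 4 °C with anti-MEK1/Protein A resin, with an IgG control. Anti-FLAG immunoblot; three independent experiments.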

[5] = target: BRAF and MEK1 interaction (Homo sapiens, UniProt Q02750); assay: IP/WB of endogenous MEK1 from HCT116 cells, BRAF pulldown; assay type: cell-based; details: HCT116, 200 nM, 1 hour
BRAF and MEK1 interaction, sequence (Q02750 whole entry): as the sequence (Q02750 whole entry) above
Procedure, shortened: as §1

[6] = target: RET-luc (Homo sapiens, UniProt P07949); assay: NanoBRET control kinase dose response, RET-luc; assay type: binding; details: 293T cells, tram-bo or tracer K5
RET-luc, sequence (P07949 29-1114): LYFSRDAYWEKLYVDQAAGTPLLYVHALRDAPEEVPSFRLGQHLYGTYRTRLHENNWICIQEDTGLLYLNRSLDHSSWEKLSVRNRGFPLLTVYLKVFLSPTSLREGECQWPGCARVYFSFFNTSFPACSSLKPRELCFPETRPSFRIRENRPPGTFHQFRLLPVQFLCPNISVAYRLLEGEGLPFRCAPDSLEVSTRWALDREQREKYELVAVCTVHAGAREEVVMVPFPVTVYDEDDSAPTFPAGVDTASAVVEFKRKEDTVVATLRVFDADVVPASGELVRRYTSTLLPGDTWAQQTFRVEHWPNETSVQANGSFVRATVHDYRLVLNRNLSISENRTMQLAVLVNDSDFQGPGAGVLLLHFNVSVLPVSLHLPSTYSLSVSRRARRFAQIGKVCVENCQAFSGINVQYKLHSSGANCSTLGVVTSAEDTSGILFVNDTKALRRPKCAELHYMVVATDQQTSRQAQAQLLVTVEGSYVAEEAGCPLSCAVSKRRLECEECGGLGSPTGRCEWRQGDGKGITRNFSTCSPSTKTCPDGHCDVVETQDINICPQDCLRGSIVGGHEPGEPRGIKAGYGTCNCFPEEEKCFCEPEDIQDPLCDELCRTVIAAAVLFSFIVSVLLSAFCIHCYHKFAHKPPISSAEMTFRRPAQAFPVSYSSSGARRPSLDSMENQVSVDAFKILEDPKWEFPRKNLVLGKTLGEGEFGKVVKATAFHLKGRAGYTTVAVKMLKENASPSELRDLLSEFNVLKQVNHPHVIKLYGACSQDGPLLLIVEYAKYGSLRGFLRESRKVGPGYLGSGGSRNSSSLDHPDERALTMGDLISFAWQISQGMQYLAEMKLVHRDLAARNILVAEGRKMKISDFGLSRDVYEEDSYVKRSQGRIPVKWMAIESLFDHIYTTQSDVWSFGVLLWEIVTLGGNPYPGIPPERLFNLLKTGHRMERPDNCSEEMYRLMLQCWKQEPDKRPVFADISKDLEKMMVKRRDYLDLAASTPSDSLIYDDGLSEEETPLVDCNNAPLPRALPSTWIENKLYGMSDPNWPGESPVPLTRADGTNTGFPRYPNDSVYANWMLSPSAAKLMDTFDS

[7] = target: SRC-luc (Homo sapiens, UniProt P12931); assay: NanoBRET control kinase dose response, SRC-luc; assay type: binding; details: 293T cells, tram-bo or tracer K4
SRC-luc, sequence (P12931 whole entry): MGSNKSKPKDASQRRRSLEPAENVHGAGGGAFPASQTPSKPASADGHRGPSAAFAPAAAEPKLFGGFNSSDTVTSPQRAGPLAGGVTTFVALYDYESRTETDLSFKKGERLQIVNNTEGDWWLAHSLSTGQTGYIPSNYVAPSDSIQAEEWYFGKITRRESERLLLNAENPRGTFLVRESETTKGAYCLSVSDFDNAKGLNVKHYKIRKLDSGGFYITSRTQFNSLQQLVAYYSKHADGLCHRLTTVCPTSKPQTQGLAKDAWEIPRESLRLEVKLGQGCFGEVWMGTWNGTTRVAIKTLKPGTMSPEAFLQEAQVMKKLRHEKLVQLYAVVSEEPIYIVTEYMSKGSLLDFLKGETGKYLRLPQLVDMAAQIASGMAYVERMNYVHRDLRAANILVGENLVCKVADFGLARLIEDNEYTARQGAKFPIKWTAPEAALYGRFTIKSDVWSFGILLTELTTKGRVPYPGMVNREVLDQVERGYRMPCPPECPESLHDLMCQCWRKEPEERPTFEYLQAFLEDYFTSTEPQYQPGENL

KSR1-luc (KSR-bound MEK), sequence (Q02750 whole entry): as the sequence (Q02750 whole entry) above
KSR1-luc (KSR-bound MEK), sequence (Q61097 whole entry): as the sequence (Q61097 whole entry) above
mouse KSR1-Nanoluc (KSR-bound MEK), sequence (Q02750 whole entry): as the sequence (Q02750 whole entry) above
mouse KSR1-Nanoluc (KSR-bound MEK), sequence (Q61097 whole entry): as the sequence (Q61097 whole entry) above

Structure (SMILES) | dissociation after washout on KSR1-luc (BRET signal recovery) [1] | difference in potency (IC50) between KSR1-luc and MEK1-luc [2] | dissociation after washout on MEK1-luc [3] | co-immunoprecipitation of KSR1 via endogenous MEK [4] | co-immunoprecipitation of BRAF via endogenous MEK [5] | dose response on RET-luc [6] | dose response on SRC-luc [7]
O=C(c1ccc(F)c(F)c1Nc1ccc(I)cc1F)N1CC(O)([C@@H]2CCCCN2)C1 [cobimetinib, Cobimetinib] | dissociated more readily | ~ 20 fold | dissociated more readily |  |  |  | 
CC(=O)Nc1cccc(-n2c(=O)n(C3CC3)c(=O)c3c(Nc4ccc(I)cc4F)n(C)c(=O)c(C)c32)c1 [trametinib, Trametinib] |  |  |  | sustained pulldown of KSR1 | diminished binding of BRAF | no discernible dose response | no discernible dose response
